Values after ≈ are worked out from the molar mass of the structure shown.
How the values were obtained:
[1] = system: Mycobacteroides abscessus; experiment: Antibacterial activity against Mycobacterium abscessus CIP104536 after 3 to 5 days by two fold serial dilution method; assay type: functional
Summary of the method: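 Broth microdilution per CLSI in cation-adjusted Mueller–Hinton broth; exponential-phase inoculum 5 × 10^6 CFU/mL; two-fold serial dilutions from highest concentration, solvent wells as control; 30 °C for 3−5 days; MIC read visually and confirmed by absorbance at 560 nm; triplicate on three independent occasions.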

[2] = system: Mycobacterium tuberculosis; experiment: Antibacterial activity against Mycobacterium tuberculosis by AlamarBlue assay; assay type: functional
Vero = experiment: Cytotoxicity against African green monkey Vero cells; assay type: cell-based; details: Chlorocebus sabaeus
[3] = Selectivity index, ratio of IC50 for African green monkey Vero cells to MIC=<90 for Mycobacterium tuberculosis; assay type: toxicity; details: read-out: Selectivity Index
[4] = Selectivity index, ratio of IC50 for African green monkey Vero cells to MIC for Mycobacterium abscessus CIP104536; assay type: toxicity; details: read-out: Selectivity Index
[5] = system: Mycobacteroides abscessus; experiment: Antibacterial activity against CF patient derived Mycobacterium abscessus subsp. abscessus isolate 2524 rough variant after 3 to 5 days by two fold serial dilution method; assay type: functional
Summary of the method: (§1)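 Broth microdilution in cation-adjusted Mueller−Hinton broth per CLSI; inoculum 5 × 10^6 CFU/mL of exponential-phase bacteria; two-fold serial dilutions, solvent-only wells as control; 30 °C for 3−5 days; MIC read visually and confirmed by absorbance at 560 nm; triplicate on three independent occasions.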

[6] = system: Mycobacteroides abscessus; experiment: Antibacterial activity against CF patient derived Mycobacterium abscessus subsp. abscessus isolate 2648 rough variant after 3 to 5 days by two fold serial dilution method; assay type: functional; summary of the method: as §1
[7] = system: Mycobacteroides abscessus; experiment: Antibacterial activity against non CF patient derived Mycobacterium abscessus subsp. abscessus isolate 3022 rough variant after 3 to 5 days by two fold serial dilution method; assay type: functional; summary of the method: as §1
[8] = system: Mycobacteroides abscessus; experiment: Antibacterial activity against CF patient derived Mycobacterium abscessus subsp. abscessus rough variant after 3 to 5 days by two fold serial dilution method; assay type: functional; summary of the method: as §1
[9] = system: Mycobacteroides abscessus; experiment: Antibacterial activity against non CF patient derived Mycobacterium abscessus subsp. abscessus isolate CIP104536 smooth variant after 3 to 5 days by two fold serial dilution method; assay type: functional; summary of the method: as §1
[10] = system: Mycobacteroides abscessus; experiment: Antibacterial activity against non CF patient derived Mycobacterium abscessus subsp. abscessus isolate CIP104536 rough variant after 3 to 5 days by two fold serial dilution method; assay type: functional; summary of the method: as §1
[11] = system: Mycobacteroides abscessus; experiment: Antibacterial activity against CF patient derived Mycobacterium abscessus subsp. abscessus isolate 3321 smooth variant after 3 to 5 days by two fold serial dilution method; assay type: functional; summary of the method: as §1
[12] = system: Mycobacteroides abscessus; experiment: Antibacterial activity against CF patient derived Mycobacterium abscessus subsp. abscessus isolate 1298 smooth variant after 3 to 5 days by two fold serial dilution method; assay type: functional; summary of the method: as §1
[13] = system: Mycobacteroides abscessus; experiment: Antibacterial activity against non CF patient derived Mycobacterium abscessus subsp. abscessus isolate 2587 smooth variant after 3 to 5 days by two fold serial dilution method; assay type: functional; summary of the method: as §1
[14] = system: Mycobacteroides abscessus; experiment: Antibacterial activity against CF patient derived Mycobacterium abscessus subsp. abscessus isolate 2069 smooth variant after 3 to 5 days by two fold serial dilution method; assay type: functional; summary of the method: as §1
[15] = system: Mycobacteroides abscessus; experiment: Antibacterial activity against CF patient derived Mycobacterium abscessus subsp. abscessus smooth variant after 3 to 5 days by two fold serial dilution method; assay type: functional; summary of the method: as §1
[16] = system: Mycobacteroides abscessus; experiment: Antibacterial activity against CF patient derived Mycobacterium abscessus subsp. massiliense isolate 210 rough variant after 3 to 5 days by two fold serial dilution method; assay type: functional; summary of the method: as §1
[17] = system: Mycobacteroides abscessus; experiment: Antibacterial activity against Addison's disease patient derived Mycobacterium abscessus subsp. massiliense isolate CIP108297 rough variant after 3 to 5 days by two fold serial dilution method; assay type: functional; summary of the method: as §1
[18] = system: Mycobacteroides abscessus; experiment: Antibacterial activity against Addison's disease patient derived Mycobacterium abscessus subsp. massiliense isolate CIP108297 smooth variant after 3 to 5 days by two fold serial dilution method; assay type: functional; summary of the method: as §1
[19] = system: Mycobacteroides abscessus; experiment: Antibacterial activity against CF patient derived Mycobacterium abscessus subsp. massiliense isolate 111 smooth variant after 3 to 5 days by two fold serial dilution method; assay type: functional; summary of the method: as §1
[20] = system: Mycobacteroides abscessus; experiment: Antibacterial activity against CF patient derived Mycobacterium abscessus subsp. massiliense isolate 212 smooth variant after 3 to 5 days by two fold serial dilution method; assay type: functional; summary of the method: as §1
[21] = system: Mycobacteroides abscessus; experiment: Antibacterial activity against CF patient derived Mycobacterium abscessus subsp. massiliense isolate 185 smooth variant after 3 to 5 days by two fold serial dilution method; assay type: functional; summary of the method: as §1
[22] = system: Mycobacteroides abscessus; experiment: Antibacterial activity against CF patient derived Mycobacterium abscessus subsp. massiliense isolate 140 smooth variant after 3 to 5 days by two fold serial dilution method; assay type: functional; summary of the method: as §1
[23] = system: Mycobacteroides abscessus; experiment: Antibacterial activity against CF patient derived Mycobacterium abscessus subsp. massiliense isolate 100 smooth variant after 3 to 5 days by two fold serial dilution method; assay type: functional; summary of the method: as §1
[24] = system: Mycobacteroides abscessus; experiment: Antibacterial activity against CF patient derived Mycobacterium abscessus subsp. massiliense isolate 107 smooth variant after 3 to 5 days by two fold serial dilution method; assay type: functional; summary of the method: as §1
[25] = system: Mycobacteroides abscessus; experiment: Antibacterial activity against CF patient derived Mycobacterium abscessus subsp. massiliense isolate 122 smooth variant after 3 to 5 days by two fold serial dilution method; assay type: functional; summary of the method: as §1
[26] = system: Mycobacteroides abscessus; experiment: Antibacterial activity against CF patient derived Mycobacterium abscessus subsp. massiliense isolate 120 smooth variant after 3 to 5 days by two fold serial dilution method; assay type: functional; summary of the method: as §1
[27] = Antibacterial activity against non CF patient derived Mycobacterium abscessus subsp. bolletii isolate 19 rough variant after 3 to 5 days by two fold serial dilution method; assay type: functional; details: Mycobacteroides abscessus; summary of the method: as §1
[28] = Antibacterial activity against CF patient derived Mycobacterium abscessus subsp. bolletii isolate 108 rough variant after 3 to 5 days by two fold serial dilution method; assay type: functional; details: Mycobacteroides abscessus; summary of the method: as §1
[29] = Antibacterial activity against non CF patient derived Mycobacterium abscessus subsp. bolletii isolate 17 smooth variant after 3 to 5 days by two fold serial dilution method; assay type: functional; details: Mycobacteroides abscessus; summary of the method: as §1
[30] = Antibacterial activity against CF patient derived Mycobacterium abscessus subsp. bolletii isolate 97 smooth variant after 3 to 5 days by two fold serial dilution method; assay type: functional; details: Mycobacteroides abscessus; summary of the method: as §1
[31] = Antibacterial activity against CF patient derived Mycobacterium abscessus subsp. bolletii isolate 114 smooth variant after 3 to 5 days by two fold serial dilution method; assay type: functional; details: Mycobacteroides abscessus; summary of the method: as §1
[32] = Antibacterial activity against CF patient derived Mycobacterium abscessus subsp. bolletii isolate 116 smooth variant after 3 to 5 days by two fold serial dilution method; assay type: functional; details: Mycobacteroides abscessus; summary of the method: as §1
[33] = Antibacterial activity against CF patient derived Mycobacterium abscessus subsp. bolletii isolate 112 rough variant after 3 to 5 days by two fold serial dilution method; assay type: functional; details: Mycobacteroides abscessus; summary of the method: as §1
[34] = Antibacterial activity against Mycobacterium abscessus subsp. bolletii isolate CIP108541 smooth variant after 3 to 5 days by two fold serial dilution method; assay type: functional; details: Mycobacteroides abscessus; summary of the method: as §1

Cc1cc(C)c2cc(CNC(=O)C3CCCCCC3)[nH]c2c1
MIC [1]: > 32 µg/mL | MIC=<90 [2]: 16 µg/mL (≈ 53.6 µM)

Cc1ccc2cc(C(=O)NC3CCCCCC3)[nH]c2c1
MIC [1]: 0.25 µg/mL (≈ 0.925 µM) | MIC=<90 [2]: 0.0313 µg/mL (≈ 0.116 µM)

Cc1cccc2[nH]c(C(=O)NC3CCCCCC3)cc12
MIC [1]: 0.25 µg/mL (≈ 0.925 µM) | MIC=<90 [2]: 0.0313 µg/mL (≈ 0.116 µM)

COc1cc(OC)c2cc(C(=O)NC3CCCCCC3)[nH]c2c1
MIC [1]: 1 µg/mL (≈ 3.16 µM) | MIC=<90 [2]: 0.0625 µg/mL (≈ 0.198 µM)

O=C(Nc1nc2ccc(OC(F)(F)F)cc2s1)C1CCCCCC1
MIC [1]: > 32 µg/mL | MIC=<90 [2]: 128 µg/mL (≈ 357 µM)

Cc1cc(C)c2cc(C(=O)NC3CCCCCC3)[nH]c2c1
MIC [1]: 0.125 µg/mL (≈ 0.44 µM) | MIC=<90 [2]: 0.0039 µg/mL (≈ 0.0137 µM) | IC50 (Vero): 16 µg/mL (≈ 56.3 µM) | selectivity ratio [3]: 4100 | selectivity ratio [4]: 128

Cc1cc(C)c2cc(C(=O)NC3CCCCCCC3)oc2c1
MIC [1]: 0.5 µg/mL (≈ 1.67 µM) | MIC=<90 [2]: 8 µg/mL (≈ 26.7 µM)

Cc1cc(C)c2[nH]c(C(=O)NC3CCCCCC3)cc2c1
MIC [1]: 0.25 µg/mL (≈ 0.879 µM) | MIC=<90 [2]: 0.0625 µg/mL (≈ 0.22 µM)

O=C(NC1CCC2(CCCCC2)CC1)c1cc2c(Cl)cc(Cl)cc2[nH]1
MIC [1]: > 32 µg/mL | MIC=<90 [2]: 0.001953 µg/mL (≈ 0.00515 µM) | IC50 (Vero): ≥ 64 µg/mL | selectivity ratio [3]: ≥ 32800 | selectivity ratio [4]: ≥ 2

O=C(NC1Cc2ccccc2C1)c1cc2c(Cl)cc(Cl)cc2[nH]1
MIC [1]: > 32 µg/mL | MIC=<90 [2]: 0.25 µg/mL (≈ 0.724 µM)

CC1(C)C2CC[C@@]1(C)C(NC(=O)c1cc3c(Cl)cc(Cl)cc3[nH]1)C2 (some centres not stated)
MIC [1]: > 32 µg/mL | MIC=<90 [2]: 0.0156 µg/mL (≈ 0.0427 µM) | IC50 (Vero): 8 µg/mL (≈ 21.9 µM) | selectivity ratio [3]: 513 | selectivity ratio [4]: 0.25

NCC[C@H](O)C(=O)N[C@@H]1C[C@H](N)[C@@H](O[C@H]2O[C@H](CN)[C@@H](O)[C@H](O)[C@H]2O)[C@H](O)[C@H]1O[C@H]1O[C@H](CO)[C@@H](O)[C@H](N)[C@H]1O [AMIKACIN]
MIC [5]: 25 µg/mL (≈ 42.7 µM) | MIC [6]: 12.5 µg/mL (≈ 21.3 µM) | MIC [7]: 12.5 µg/mL (≈ 21.3 µM) | MIC [8]: 12.5 µg/mL (≈ 21.3 µM) | MIC [9]: 25 µg/mL (≈ 42.7 µM) | MIC [10]: 12.5 µg/mL (≈ 21.3 µM) | MIC [11]: 25 µg/mL (≈ 42.7 µM) | MIC [12]: 12.5 µg/mL (≈ 21.3 µM) | MIC [13]: 25 µg/mL (≈ 42.7 µM) | MIC [14]: 25 µg/mL (≈ 42.7 µM) | MIC [15]: 12.5 µg/mL (≈ 21.3 µM) | MIC [16]: 12.5 µg/mL (≈ 21.3 µM) | MIC [17]: 12.5 µg/mL (≈ 21.3 µM) | MIC [18]: 25 µg/mL (≈ 42.7 µM) | MIC [19]: 25 µg/mL (≈ 42.7 µM) | MIC [20]: 25 µg/mL (≈ 42.7 µM) | MIC [21]: 25 µg/mL (≈ 42.7 µM) | MIC [22]: 25 µg/mL (≈ 42.7 µM) | MIC [23]: > 100 µg/mL | MIC [24]: 12.5 µg/mL (≈ 21.3 µM) | MIC [25]: 12.5 µg/mL (≈ 21.3 µM) | MIC [26]: 12.5 µg/mL (≈ 21.3 µM) | MIC [27]: 50 µg/mL (≈ 85.4 µM) | MIC [28]: 12.8 µg/mL (≈ 21.9 µM) | MIC [29]: 12.5 µg/mL (≈ 21.3 µM) | MIC [30]: 12.5 µg/mL (≈ 21.3 µM) | MIC [31]: 12.5 µg/mL (≈ 21.3 µM) | MIC [32]: 12.5 µg/mL (≈ 21.3 µM) | MIC [33]: > 100 µg/mL | MIC [34]: 25 µg/mL (≈ 42.7 µM)

Cc1cc(C)c2cc(CNC3CCCCCCC3)[nH]c2c1
MIC [1]: 0.5 µg/mL (≈ 1.76 µM) | MIC=<90 [2]: 0.125 µg/mL (≈ 0.439 µM)

C[C@@H]1[C@@H](NC(=O)c2cc3ccc(Br)cc3[nH]2)C[C@H]2C[C@@H]1C2(C)C
MIC [1]: 0.125 µg/mL (≈ 0.333 µM) | MIC=<90 [2]: 0.0039 µg/mL (≈ 0.0104 µM)

CC(C)=CCC/C(C)=C/CNC(=O)c1cc2c(Cl)cc(Cl)cc2[nH]1
MIC [1]: > 32 µg/mL | MIC=<90 [2]: 4 µg/mL (≈ 10.9 µM)

Source: ChEMBL document CHEMBL4014347, “Targeting Mycolic Acid Transport by Indole-2-carboxamides for the Treatment of Mycobacterium abscessus Infections” (J Med Chem, 2017)
